Results published in ChEMBL document CHEMBL1933063, “Investigation of chalcones and benzochalcones as inhibitors of breast cancer resistance protein” (Bioorg Med Chem, 2012).
The source made the active and inactive calls. The rule behind the calls is not given here.

Columns and labels:
MDCK-II = test: Potentiation of SN-38 anticancer activity against MDCK2 cells expressing human BCRP after 72 hrs by MTT assay; type: functional, cell-based; conditions: Canis lupus familiaris
Summary of the method: (§1)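 Cells seeded (1250/well MDCK, 10,000/well MCF-7) and left 6 h at 37 °C, 5% CO2. Mitoxantrone or SN-38 dose range added with or without three concentrations of modulator, then 72 h incubation. MTT added for 1 h, cells lysed in DMSO, absorbance read at 544 nm minus 710 nm. EC50 derived; parental cells as controls; three independent experiments.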

[1] = molecular target: T1, Broad substrate specificity ATP-binding cassette transporter ABCG2 (Homo sapiens, UniProt Q9UNQ0); test: Inhibition of human BCRP expressed in MDCK2 cells assessed as Hoechst 33342 accumulation preincubated for 30 mins by fluorimetry; type: cell-based, MDCK-II
T1 sequence (Q9UNQ0 whole entry): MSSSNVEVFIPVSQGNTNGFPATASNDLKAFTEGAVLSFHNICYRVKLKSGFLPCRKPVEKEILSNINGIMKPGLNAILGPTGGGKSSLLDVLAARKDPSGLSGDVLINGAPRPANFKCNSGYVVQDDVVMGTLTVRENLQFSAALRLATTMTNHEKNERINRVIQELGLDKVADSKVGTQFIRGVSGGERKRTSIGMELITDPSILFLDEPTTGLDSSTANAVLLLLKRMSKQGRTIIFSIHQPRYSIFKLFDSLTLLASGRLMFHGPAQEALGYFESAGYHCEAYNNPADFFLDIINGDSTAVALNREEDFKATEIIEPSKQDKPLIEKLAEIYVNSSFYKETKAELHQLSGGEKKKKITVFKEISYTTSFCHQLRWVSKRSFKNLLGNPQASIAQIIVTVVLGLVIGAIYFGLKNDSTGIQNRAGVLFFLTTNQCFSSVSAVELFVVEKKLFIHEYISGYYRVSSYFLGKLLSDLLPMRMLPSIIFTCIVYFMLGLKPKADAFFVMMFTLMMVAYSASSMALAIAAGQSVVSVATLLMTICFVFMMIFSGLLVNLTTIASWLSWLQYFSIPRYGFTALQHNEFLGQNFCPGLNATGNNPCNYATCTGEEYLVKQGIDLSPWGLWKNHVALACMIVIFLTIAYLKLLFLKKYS
Summary of the method: (§2)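 Cells washed three times in Krebs-HEPES buffer, about 20,000 per well, preincubated with test compound at varied concentrations for 30 min at 37 °C, 5% CO2. Hoechst 33342 then added (final 1 µM). Fluorescence (ex 355, em 460 nm) read every 60 s up to 120 min at 37 °C. KHB background subtracted, 100–109 min mean plotted, four-parameter logistic fit; ≥3 independent experiments.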

[2] = molecular target: Multidrug resistance-associated protein 1 (Homo sapiens, UniProt P33527); test: Inhibition of MRP1 overexpressed in human 2008 MRP1 cells assessed as calcein AM accumulation at 10 uM by fluorimetry; type: cell-based; conditions: human, 2008, 10 µM
Chain of Multidrug resistance-associated protein 1 (P33527 whole entry): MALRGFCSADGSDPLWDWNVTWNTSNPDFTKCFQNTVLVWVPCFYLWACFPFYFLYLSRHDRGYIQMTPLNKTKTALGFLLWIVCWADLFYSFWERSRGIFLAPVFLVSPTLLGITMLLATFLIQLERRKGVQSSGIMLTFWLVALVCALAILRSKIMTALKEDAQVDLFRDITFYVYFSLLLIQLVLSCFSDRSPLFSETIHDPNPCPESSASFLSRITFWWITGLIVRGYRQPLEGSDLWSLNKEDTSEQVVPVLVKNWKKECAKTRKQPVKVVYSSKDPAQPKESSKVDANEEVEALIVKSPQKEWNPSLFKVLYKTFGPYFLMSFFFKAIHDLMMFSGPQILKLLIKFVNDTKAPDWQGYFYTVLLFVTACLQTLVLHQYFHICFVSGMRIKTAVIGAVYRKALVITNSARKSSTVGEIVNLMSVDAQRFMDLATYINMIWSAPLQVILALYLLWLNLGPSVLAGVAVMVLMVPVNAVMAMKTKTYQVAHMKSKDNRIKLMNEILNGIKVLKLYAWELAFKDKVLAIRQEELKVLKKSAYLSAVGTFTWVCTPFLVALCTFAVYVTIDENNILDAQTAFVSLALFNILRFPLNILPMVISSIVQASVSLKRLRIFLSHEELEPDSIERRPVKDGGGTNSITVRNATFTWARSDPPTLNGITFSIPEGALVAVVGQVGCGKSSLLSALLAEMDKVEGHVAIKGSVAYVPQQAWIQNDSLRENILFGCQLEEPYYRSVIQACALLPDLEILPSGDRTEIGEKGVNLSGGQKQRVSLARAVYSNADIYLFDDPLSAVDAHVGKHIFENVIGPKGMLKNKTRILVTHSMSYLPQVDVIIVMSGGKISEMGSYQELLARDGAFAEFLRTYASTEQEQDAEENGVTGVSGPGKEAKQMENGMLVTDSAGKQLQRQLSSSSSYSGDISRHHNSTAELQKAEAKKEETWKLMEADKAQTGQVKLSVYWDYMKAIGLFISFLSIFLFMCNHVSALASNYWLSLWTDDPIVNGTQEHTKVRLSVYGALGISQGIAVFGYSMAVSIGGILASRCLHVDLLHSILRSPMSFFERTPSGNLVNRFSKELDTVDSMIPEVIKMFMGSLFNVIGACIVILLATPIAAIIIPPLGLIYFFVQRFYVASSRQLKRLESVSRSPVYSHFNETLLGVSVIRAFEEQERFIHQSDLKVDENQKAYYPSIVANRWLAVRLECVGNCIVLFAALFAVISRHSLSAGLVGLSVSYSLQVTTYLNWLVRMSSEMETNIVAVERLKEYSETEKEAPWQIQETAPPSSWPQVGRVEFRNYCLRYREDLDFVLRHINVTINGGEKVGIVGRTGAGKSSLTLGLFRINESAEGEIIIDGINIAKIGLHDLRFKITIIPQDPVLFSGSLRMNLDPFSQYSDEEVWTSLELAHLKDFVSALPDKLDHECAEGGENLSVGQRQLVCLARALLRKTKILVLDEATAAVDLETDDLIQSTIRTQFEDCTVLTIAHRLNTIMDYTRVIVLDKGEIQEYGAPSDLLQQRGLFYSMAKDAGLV
Summary of the method: (§3)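 Calcein AM accumulation in A2780adr (P-gp) or 2008 MRP1 cells. Cells washed in Krebs-HEPES buffer, about 30,000 per well, preincubated 30 min with compound at 10 µM final. Calcein AM then added. Fluorescence (ex 485, em 520 nm) read every 60 s up to 90 min at 37 °C. Expressed as percent of vehicle control; n = 3.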

[3] = molecular target: T1, Broad substrate specificity ATP-binding cassette transporter ABCG2; test: Inhibition of BCRP in human MCF7/MX cells assessed as Hoechst 33342 accumulation preincubated for 30 mins by Fluorometry; type: cell-based; summary of the method: as §2
[4] = molecular target: ATP-dependent translocase ABCB1 (Homo sapiens, UniProt P08183); test: Inhibition of MDR1 in human A2780adr cells assessed as calcein AM accumulation at 10 uM by fluorimetry; type: cell-based; conditions: a2780 adr; summary of the method: as §3
Chain of ATP-dependent translocase ABCB1 (P08183 whole entry): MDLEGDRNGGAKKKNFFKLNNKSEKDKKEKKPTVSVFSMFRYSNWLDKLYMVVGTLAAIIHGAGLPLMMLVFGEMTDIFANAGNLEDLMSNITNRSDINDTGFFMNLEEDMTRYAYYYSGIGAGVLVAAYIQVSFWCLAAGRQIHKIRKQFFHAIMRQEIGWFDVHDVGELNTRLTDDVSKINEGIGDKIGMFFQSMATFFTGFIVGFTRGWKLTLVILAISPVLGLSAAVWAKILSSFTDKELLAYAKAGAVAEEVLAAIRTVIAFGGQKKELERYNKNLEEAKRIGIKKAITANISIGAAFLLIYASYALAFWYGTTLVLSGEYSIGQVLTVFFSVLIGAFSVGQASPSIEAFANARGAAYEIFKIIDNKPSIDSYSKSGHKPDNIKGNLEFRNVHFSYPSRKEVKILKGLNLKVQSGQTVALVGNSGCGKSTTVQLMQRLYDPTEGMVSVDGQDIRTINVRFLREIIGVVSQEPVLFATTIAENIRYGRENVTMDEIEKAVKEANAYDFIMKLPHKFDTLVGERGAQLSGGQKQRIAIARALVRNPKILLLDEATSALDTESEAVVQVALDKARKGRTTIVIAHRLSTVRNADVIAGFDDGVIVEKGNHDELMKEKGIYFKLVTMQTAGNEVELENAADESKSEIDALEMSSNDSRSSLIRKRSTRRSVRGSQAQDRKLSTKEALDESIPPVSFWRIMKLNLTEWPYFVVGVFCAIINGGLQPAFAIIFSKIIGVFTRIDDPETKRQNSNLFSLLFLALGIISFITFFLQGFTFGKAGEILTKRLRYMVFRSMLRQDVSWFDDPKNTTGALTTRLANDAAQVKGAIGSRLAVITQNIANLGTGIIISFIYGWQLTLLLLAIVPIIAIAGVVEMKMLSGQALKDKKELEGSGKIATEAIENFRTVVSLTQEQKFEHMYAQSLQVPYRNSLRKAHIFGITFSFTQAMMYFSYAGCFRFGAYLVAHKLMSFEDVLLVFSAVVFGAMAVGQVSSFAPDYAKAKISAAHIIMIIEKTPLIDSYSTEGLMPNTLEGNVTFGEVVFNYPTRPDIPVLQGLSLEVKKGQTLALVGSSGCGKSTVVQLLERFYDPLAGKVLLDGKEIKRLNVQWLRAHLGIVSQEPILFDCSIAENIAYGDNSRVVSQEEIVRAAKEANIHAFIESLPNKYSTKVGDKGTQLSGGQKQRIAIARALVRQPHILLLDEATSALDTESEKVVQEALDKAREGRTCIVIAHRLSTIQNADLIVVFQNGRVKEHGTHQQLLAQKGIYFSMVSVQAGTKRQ

MCF7/MX [5] = test: Potentiation of mitoxantrone anticancer activity against human MCF7/MX cells at 5 uM after 72 hrs by MTT assay; type: functional, cell-based; summary of the method: as §1
MCF7/MX [6] = test: Potentiation of mitoxantrone anticancer activity against human MCF7/MX cells at 3 uM after 72 hrs by MTT assay; type: functional, cell-based; summary of the method: as §1
MCF7/MX [7] = test: Potentiation of mitoxantrone anticancer activity against human MCF7/MX cells at 1 uM after 72 hrs by MTT assay; type: functional, cell-based; summary of the method: as §1

| Structure (SMILES) | Activity (MDCK-II) | IC50 ([1]; read-out: IC50) | inhibition (INH) [2] | IC50 ([3]; read-out: IC50) | inhibition (INH) [4] | Activity (MCF7/MX [5]) | Activity (MCF7/MX [6]) | Activity (MCF7/MX [7]) | IC50 ([1]; mdck-ii) | IC50 ([3]; mcf7/mx) |
| --- | --- | --- | --- | --- | --- | --- | --- | --- | --- | --- |
| COc1ccc(/C=C/C(=O)c2c(O)ccc3ccccc23)cc1OC | Dose-dependent effect | 0.72 µM | Not Active | 1.84 µM | Active | – | – | – | – | – |
| COc1cc(O)c(C(=O)/C=C/c2ccc(OC)c(OC)c2)c(OC)c1 | – | 0.53 µM | Not Active | 0.75 µM | Active | Active | Active | Active | – | – |
| COc1cc(O)c(C(=O)/C=C/c2ccccc2Cl)c(OC)c1 | – | 2.82 µM | Not Active | 5.27 µM | Active | – | – | – | – | – |
| COc1cc(OO)ccc1C(=O)/C=C/c1ccc(Cl)c(Cl)c1 | – | – | Not Active | – | Active | – | – | – | Not Active | Not Active |
